C8 TRAIL sens – sensitizes caspase-8 expressing cells to TRAIL | NB7+C8 cells + TRAIL, ATPlite viability luminescence | inhibition (viability loss, TRAIL sensitization), % at 10 µM | 360,000 compounds, 1% hits;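 active = compounds causing at least 50% loss of cell viability in the single-dose screen, relative to plate controls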
PPC-1+TRAIL kill – PPC-1 cancer cell killing with TRAIL present; PPC-1 cells + TRAIL, ATPLite viability luminescence; cell killing (% activity), % at 4 µM or 5 µM; 220,000 compounds, 0.41% hits; AID 1443;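 active = cell killing above 50% in the first pass at 4 µM, then a duplicate retest at 5 µM averaging 50% or more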
FLuc act counter – firefly luciferase counter-screen for stimulation assays | P08659 | ATPlite luciferase biochemical, luminescence, 10 min; 0 = ATP-free wells, 1 = DMSO control | activation factor at 10 µM | 200,000 tested, under 10 active | AID 1027;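 active = luciferase activation factor, scaled between plate controls, of at least 2 with compound at 10 µM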
Target sequence (P08659 whole entry, looked up): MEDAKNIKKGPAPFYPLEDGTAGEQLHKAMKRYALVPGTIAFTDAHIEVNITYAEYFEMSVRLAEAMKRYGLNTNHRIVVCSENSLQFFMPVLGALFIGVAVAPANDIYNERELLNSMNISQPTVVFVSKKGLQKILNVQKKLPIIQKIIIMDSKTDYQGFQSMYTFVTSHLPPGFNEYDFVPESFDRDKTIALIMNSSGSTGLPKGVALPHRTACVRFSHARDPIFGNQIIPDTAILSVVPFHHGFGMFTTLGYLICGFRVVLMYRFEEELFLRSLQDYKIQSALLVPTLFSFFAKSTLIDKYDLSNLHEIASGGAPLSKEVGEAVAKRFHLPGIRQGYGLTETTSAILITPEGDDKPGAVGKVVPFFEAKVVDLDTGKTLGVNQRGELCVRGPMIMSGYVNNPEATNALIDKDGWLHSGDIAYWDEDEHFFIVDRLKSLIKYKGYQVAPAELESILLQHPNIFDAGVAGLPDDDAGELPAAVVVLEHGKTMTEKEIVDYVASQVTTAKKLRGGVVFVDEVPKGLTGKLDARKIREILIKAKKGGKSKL
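assay system = Luciferase/luciferin detection reagent, cell-free biochemical luciferase assay | also added = ATP substrate | times = 10 min post-reagent at room temperature | measured by = luminescence from luciferase reaction | measure = luciferase activation, seen as luminescence increase over controls | benchmarks = low control with PBS replacing ATP, high control enzyme plus ATP without compound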
FLuc inhib CS – counter-screen for luciferase assay inhibitors: firefly luciferase inhibition | P08659 | ATPLite firefly luciferase biochemical luminescence, 10 min | inhibition, % at 10 µM | 200,000 compounds, 1.5% hits | AID 1006;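 active = inhibition above about 50% when tested at 10 µM, limit read from the data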
Platelet DG rel – platelet dense granule release activity. AID 1663. human platelet-rich plasma, SFLLRN dense granule ATP release, luminescence. inhibition, %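 (compounds screened at 7.5 µM in platelet-rich plasma)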. 300,000 compounds, 0.22% hits;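 active = mean replicate score, as percent of positive control, at or above 50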
PPC-1 tox – kills PPC-1 cells; shares compounds with PPC-1+TRAIL kill; PPC-1 viability, ATPlite luminescence, overnight; cytotoxicity, % at 5 µM; 1,200 compounds, 50% hits;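 active = reconfirmed compounds whose average cytotoxicity reaches 50% or more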
A number is an active result; 0 = inactive; - = no result given. Rows were chosen to be rich in hits. Some 1.6% of all compounds tested hit in one or more screens of this group.

SMILES | C8 TRAIL sens | PPC-1+TRAIL kill | FLuc act counter | FLuc inhib CS | Platelet DG rel | PPC-1 tox
O=C(N/N=C/c1ccccc1[N+](=O)[O-])c1ccc2c(c1)OCCO2 | 93 | 93 | - | - | 0 | 93
C=C1C(=O)O[C@@H]2C[C@@H](C)[C@@H]3C=CC(=O)[C@@]3(C)[C@@H](OC(C)=O)[C@H]12 | - | 62 | - | - | 0 | 52
CCC(=O)Nc1nonc1-c1nc2ccccc2n1CC(C)C | 0 | 0 | 0 | 0 | 0 | 0
CC1(C)Cc2nc3sc4c(SCC(=O)O)ncnc4c3cc2CO1 | 76 | 71 | - | - | 0 | 75
Cc1cc(NC(=O)c2ccc(Cl)cc2)c(C(C)C)cc1O | 0 | 0 | 0 | 0 | 0 | -
Nc1nc(=S)c2ncn([C@@H]3O[C@H](CO)[C@@H](O)[C@H]3O)c2[nH]1 | 73.3 | - | - | - | - | -
COc1ccccc1C1c2ccc3ccccc3c2Oc2ncn(CCN(C)C)c(=N)c21 (stereo not drawn) | 0 | - | - | - | - | -
OC(c1ccco1)c1nc(-c2cccs2)cs1 (stereo not drawn) | 0 | - | - | - | - | -
S=C(Nc1ccc(Cl)cc1)Nc1cccc2cnccc12 | 0 | 0 | 0 | 0 | 0 | -
COc1cc2c(cc1OC)C(C1C(=O)CCCC1=O)N(C(=O)CCl)CC2 (stereo not drawn) | 0 | 0 | 0 | 0 | 0 | -
Cc1ccccc1NC(=O)c1nc[nH]c1C(=O)NCc1ccccc1 | 0 | 0 | 0 | 0 | 0 | 0
COc1cc2nc(N(CCCN(C)C)C(=O)c3ccc(C(=O)c4ccccc4)cc3)sc2cc1OC | 0 | - | - | - | 0 | -
Cc1ccc(C(=O)N/N=C/c2ccc([N+](=O)[O-])s2)cc1 | 0 | 0 | 0 | 0 | 0 | 0
COc1ccc(NC(=O)Nc2ccc3nccnc3c2)cc1 | 0 | 0 | 0 | 57.1 | 0 | -
O=C(Nc1ccccc1[N+](=O)[O-])OCC=Cc1ccccc1 | 0 | - | - | - | - | -
CC(C)NC(=O)COC(=O)c1cc(F)c(F)cc1Cl | 0 | 0 | 0 | 0 | 0 | 0
O=C(/C=C/c1cccs1)Nc1nncs1 | 0 | 0 | - | - | 0 | -
Nc1nc(Nc2cccc(F)c2)nc2ccccc12 | 0 | 0 | 0 | 57 | 0 | 0
Cn1c(=N)n(CC(=O)c2ccc(Br)cc2)c2ccccc21 | 0 | - | - | - | 0 | -
O=C1c2ccccc2-c2nnc(-c3ccc(O)cc3)cc21 | 0 | 69 | 0 | 90 | 0 | 64
CCCCCCCCC[n+]1cccc2c3ccccc3ccc21 | 62 | 0 | 0 | 0 | 87 | 0
CCC(C(=O)NC1CCCCC1)n1c(SCc2cccc(F)c2)nc2ccncc21 (stereo not drawn) | 0 | 0 | 0 | 0 | 0 | -
c1csc(-c2nnc(-c3ccc(N4CCOCC4)cc3)o2)c1 | 51 | 0 | 0 | 71 | 0 | 0
COc1ccc(C=NNC(=O)CCCC(=O)NN=Cc2ccc(OC)c(OC)c2)cc1OC | 0 | - | - | - | - | -
COC(=O)[C@@]12C[C@@H](CC(=O)N3CCN(C(=O)C4CC4)CC3)C(=O)N(Cc3ccc4c(c3)OCO4)C1=CCC(C)(C)C2 | 0 | - | - | - | - | -
SMILES | C8 TRAIL sens | PPC-1+TRAIL kill | FLuc act counter | FLuc inhib CS | Platelet DG rel | PPC-1 tox
Cc1noc(C)c1COC(=O)c1cc(S(=O)(=O)N2CCOCC2)ccc1F | 0 | - | - | - | - | -
Fc1ccc(NC(=S)Nc2cccc3cnccc23)cc1 | 0 | 0 | 0 | 0 | 0 | 0
COc1ccc2c(C)nc(Nc3nc(C)c(C)c(=O)[nH]3)nc2c1 | 0 | 0 | 0 | 0 | 0 | 0
COC(=O)c1nc2n(n1)C(c1ccc(OC)c(OC)c1OC)C1=C(CCCC1=O)N2 (stereo not drawn) | 0 | 0 | 0 | 0 | 0 | 0
COn1c(SCC(N)=O)nc2ccccc2c1=O | 0 | 0 | 0 | 0 | 0 | -
CC(=O)Nc1nonc1-c1nc2ccccc2n1CC1CC1 | 0 | 0 | 0 | 0 | 0 | -
COc1ccc(S(=O)(=O)NC(=O)C2(C)CCN2C(=O)Cc2cc(C)cc(C)c2)cc1 (stereo not drawn) | 0 | - | - | - | - | -
CC(C)c1nc(SCC(=O)N2CCCCC2)c2c(=O)n(C)c(=O)n(C)c2n1 | 0 | - | - | - | - | -
CCOC(=O)c1sc(NC(=O)c2ccco2)nc1C | 0 | 0 | 0 | 0 | - | -
CCOC(=O)c1cc(-c2ccc3c(c2)OCCO3)n[nH]1 | 0 | 0 | 0 | 60 | 0 | -
O=C1c2cccc3c([N+](=O)[O-])ccc(c23)C(=O)N1Cc1cccnc1 | 0 | 0 | 0 | 0 | 0 | 0
COc1ccc(C(=O)Nc2ccc(C)cn2)c(OC)c1 | 91 | 88 | 0 | 95 | 0 | 88
COc1ccc(NC(=O)C2Cc3c(-c4ccc5c(c4)OCO5)ccnc3O2)cc1 (stereo not drawn) | 0 | - | - | - | - | -
Cn1cc(C(=O)N/N=C/c2c(O)ccc3ccccc23)ccc1=O | 0 | 0 | 0 | 0 | 0 | 0
O=C(c1nc2nc(-c3ccccc3)cc(C(F)(F)F)n2n1)N1CCCCC1 | 0 | 0 | 0 | 0 | - | 0
Cc1cnc(NC(=O)c2ccc(OCC3CCCO3)cc2)s1 (stereo not drawn) | 87 | 83 | 0 | 95 | 0 | 86
COc1cc(CNc2ncnc3c2ncn3[C@H]2CN(Cc3ccccc3)C[C@@H](COC(C)=O)O2)cc(OC)c1OC | 0 | - | - | - | - | -
CCc1nc2c(OCc3ccc(Cl)cc3)cccn2c1N(C=O)Cc1ccccc1 | 0 | - | - | - | - | -
O=C1C2C3CC4C5C3C1C5C1(SCCS1)C42 (stereo not drawn) | 0 | - | - | - | - | -
Cc1ccc(-c2c(C)sc(=NC(=O)c3ccco3)n2C)cc1 | 65 | 0 | 0 | 86 | 0 | 0
COC(=O)[C@H](Cc1ccccc1)NC(=O)/C=C/[C@H]1O[C@@H](n2cc(C)c(=O)[nH]c2=O)C[C@@H]1O | 0 | - | - | - | - | -
Cc1nn(C)c(C)c1/C=C/C(=O)c1ccccc1 | 0 | 0 | 0 | 0 | 0 | -
CN1C2C=C3C(C#N)=C(N)C(C#N)(C#N)[C@@H](c4cccs4)C3C1CC2 (stereo partly drawn) | 0 | 0 | 0 | 0 | 0 | 0
Cc1ccc(S(=O)(=O)NCC(=O)NC2CCCCCC2)cc1 | 0 | 0 | 0 | 0 | 0 | 0
CC1(C)CC(=O)C2=C(C1)OC(N)=C(C#N)C2c1ccccc1OC(=O)N1CCOCC1 (stereo not drawn) | 0 | 0 | 0 | 0 | 0 | 0
SMILES | C8 TRAIL sens | PPC-1+TRAIL kill | FLuc act counter | FLuc inhib CS | Platelet DG rel | PPC-1 tox
CN1C(=O)/C(=C2\SC(N3CCCCCC3)=NC2=O)c2ccccc21 | 51 | 59 | 0 | 79 | 0 | 0
COc1ccc(CCC2=NCCN2C(CC(C)C)c2nc3ccccc3[nH]2)cc1 (stereo not drawn) | 0 | - | - | - | - | -
COc1ccc(C2=Nc3ccccc3NC(=O)C2N(C(=O)c2ccnc3ccccc23)c2ccccc2)cc1 (stereo not drawn) | 0 | - | - | - | - | -
COc1ccc(N2CCN(Cc3oc(CO)cc(=O)c3O)CC2)cc1 | 0 | 0 | 0 | 0 | 0 | 0
COc1ccc(C(=O)N(c2c(C)cccc2C)C(COC(C)=O)COC(C)=O)cc1 | 0 | - | - | - | - | -
CNCCNC[C@H](Cc1cccc2ccccc12)NCCc1ccccc1 | 0 | - | - | - | - | -
Cc1nc(-c2ccc(NC(=O)C3CC3)cc2)cs1 | 0 | - | - | - | 0 | -
COc1ccc(-c2csc(NC(=O)CSc3ncn[nH]3)n2)cc1OC | 0 | 0 | 0 | 0 | 0 | -
CN[C@H](C)C(=O)NC[C@H]1O[C@@H](n2cc(C)c(=O)[nH]c2=O)C[C@@H]1O | 0 | - | - | - | - | -
CC1=CC(Cc2ccccc2)N(C)C(C(N)=O)C1 (stereo not drawn) | 0 | - | - | - | - | -
